Active and inactive are the calls of the source. No cut-off for these calls is given here.
What was measured:
[1] = tested on: Mus musculus; experiment: Effective dose required to potentiate yohimbine hydrochloride induced lethality in mice, administered intraperitoneally; assay type: functional; details: ip
In short: (§1)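 Male Swiss-Webster or Swiss ND/4 mice, 20-24 g, randomized into groups of 10 and housed five per cage. Test drug in saline given ip, with a saline control group. Yohimbine hydrochloride 20 mg/kg sc was given 30 min later, and mice were then reaggregated.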

[2] = tested on: Mus musculus; experiment: Effective dose required to prevent reserpine ptosis in mice, administered (po)orally; assay type: functional
In short: (§2)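 Male Swiss-Webster or Harlan ICR mice, five per dose. Drug in saline given po or ip per line. Reserpine 2.5 mg/kg ip 30 min later. Complete absence of ptosis at 45 min after reserpine scored as positive. ED50 by Litchfield-Wilcoxon or Horn method, with 95% confidence intervals.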

[3] = Lethal dose in mouse p.o.; assay type: toxicity, organism-based; details: in vivo, po
[4] = Lethal dose in mouse i.p.; assay type: toxicity, organism-based; details: in vivo, ip
In short: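 Male Swiss-Webster albino mice, 20-24 g, in groups of five. Each group received one dose ip in saline (prepared 30 min before injection) at 10 mL/kg. Mice were held singly for about 5 h, then housed together with food and water. Deaths were counted at 1 and 24 h. LD50 by Litchfield-Wilcoxon.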

[5] = Therapeutic index administered perorally in mouse; assay type: organism-based; details: in vivo, po, read-out: Therapeutic index
In short: (§3)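 Index from mouse LD50 over reserpine-ptosis ED50 by the same route. […] Deaths recorded at 1 and 24 h; Litchfield-Wilcoxon calculation.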

[6] = tested on: Mus musculus; experiment: Electrical shock aggression was evaluated in mice, administered intraperitoneally; NA means no aggression blockade at 46.4 mg/kg; assay type: functional, organism-based; design: dose 46.4 mg/kg
In short: (§4)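 Pairs of mice placed under an inverted 1000 cm3 beaker and shocked through the floor grid (3 mA, 3 Hz) for 2 min. Drug given ip 30 min before testing; scored all-or-none against a saline group. Fighting counted as inhibited when mean attacks fell 1.5 SD below the vehicle mean.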

[7] = Therapeutic index administered intraperitoneally in mouse; assay type: organism-based; details: in vivo, ip, read-out: Therapeutic index; in short: as §3
[8] = tested on: Mus musculus; experiment: Effective dose required to prevent reserpine ptosis in mice, administered intraperitoneally; assay type: functional; details: ip; in short: as §2
[9] = tested on: Mus musculus; experiment: Effective dose required to prevent reserpine ptosis in mice, administered orally; assay type: functional; details: po; in short: as §2
[10] = tested on: Mus musculus; experiment: Effective dose required to prevent reserpine ptosis in mice, administered orally(po); NA=Not active at 100 mg/kg; assay type: functional, organism-based; design: dose 100 mg/kg; in short: as §2
[11] = tested on: Mus musculus; experiment: Effective dose required to prevent reserpine ptosis in mice administered intraperitoneally; NA=Not active; assay type: functional, organism-based; in short: as §2
[12] = tested on: Mus musculus; experiment: Effective dose required to prevent reserpine ptosis in mice, administered intraperitoneally; NA=Not active at 46 mg/Kg; assay type: functional, organism-based; in short: as §2
[13] = tested on: Mus musculus; experiment: Effective dose required to prevent reserpine ptosis in mice administered (po)orally; NA=Not active; assay type: functional, organism-based; in short: as §2
[14] = tested on: Mus musculus; experiment: Effective dose required to prevent reserpine ptosis in mice, administered intraperitoneally.; assay type: functional, organism-based; in short: as §2
[15] = tested on: Mus musculus; experiment: Effective dose required to prevent reserpine ptosis in mice, administered intraperitoneally; NA=Not active at 100 mg/kg; assay type: functional, organism-based; design: dose 100 mg/kg; in short: as §2
[16] = tested on: Mus musculus; experiment: Effective dose against yohimbine hydrochloride induced lethality in mice, administered intraperitoneally; assay type: functional; details: ip; in short: as §1
[17] = tested on: Mus musculus; experiment: Effective dose required to prevent reserpine ptosis in mice, administered orally(po); assay type: functional; in short: as §2
[18] = tested on: Mus musculus; experiment: Effective dose required to prevent reserpine ptosis in mice, administered po; NA=Not active; assay type: functional, organism-based; in short: as §2
[19] = tested on: Mus musculus; experiment: Effective dose required to prevent reserpine ptosis in mice administered orally; assay type: functional; details: po; in short: as §2
[20] = tested on: Mus musculus; experiment: Effective dose required to prevent reserpine ptosis in mice administered intraperitoneally; assay type: functional; details: ip; in short: as §2
[21] = tested on: Mus musculus; experiment: Effective dose required to prevent reserpine ptosis in mice, administered orally; NA=Not active at 100 mg/kg; assay type: functional, organism-based; design: dose 100 mg/kg; in short: as §2
[22] = tested on: Mus musculus; experiment: Effective dose required to prevent reserpine ptosis in mice, administered orally (po); assay type: functional; in short: as §2
[23] = tested on: Mus musculus; experiment: Electrical shock aggression was evaluated in mice, administered intraperitoneally; assay type: functional; details: ip; in short: as §4

CC/N=C(/Cc1ccc(Cl)c(Cl)c1)NCC.Cl
ED50 [1]: 6 mg/kg
ED50 [2]: 12.6 mg/kg
LD50 [3]: 90 mg/kg
LD50 [4]: 31.6 mg/kg
selectivity ratio [5]: 7
ED50 [6]: inactive
selectivity ratio [7]: 3
ED50 [8]: 9.3 mg/kg

C/N=C(/COc1ccc(Cl)cc1Cl)NC.Cl
ED50 [8]: 7.5 mg/kg

Cl.N=C(Cc1ccc2ccccc2c1Cl)N1CCC(Cc2ccccc2)CC1
ED50 [9]: 19.6 mg/kg

Cl.N=C(Cc1ccc2ccccc2c1)N1CCC(c2ccccc2)CC1
ED50 [9]: 14.7 mg/kg

Cl.N=C(Cc1ccc2ccccc2c1)N1CCC(N2CCCCC2)CC1
ED50 [2]: 40.8 mg/kg

COc1ccc(CC/N=C(/N)Cc2ccc3ccccc3c2)cc1OC
ED50 [10]: inactive

CCC/N=C(/COc1ccccc1)NCCC
ED50 [11]: inactive

CC/N=C(/Cc1cc(Cl)c(Cl)cc1Cl)NCC
ED50 [12]: inactive

C/N=C(/Cc1c(O)ccc2ccccc12)NC
ED50 [13]: inactive

C/N=C(/Cc1ccc(C)cc1)NC
ED50 [14]: inactive

CC/N=C(/Cc1ccc2ccccc2c1Cl)NCC.Cl
ED50 [15]: inactive
ED50 [16]: 41 mg/kg
ED50 [9]: 41 mg/kg

Cl.N=C(Cc1ccc2ccccc2c1Cl)N1CCOCC1
ED50 [17]: 15 mg/kg

COc1ccc2cc(CC(=N)N3CCC(c4ccccc4)CC3)ccc2c1
ED50 [10]: inactive

C/N=C(/Cc1cc2ccccc2cc1C)NC
ED50 [18]: inactive
ED50 [14]: inactive

Cl.N=C(Cc1ccc2ccccc2c1)N1CCCCCC1
ED50 [19]: 11 mg/kg

Cl.N=C(Cc1ccc2ccccc2c1Cl)N1CCC(O)(c2ccc(Cl)cc2)CC1
ED50 [17]: 10.8 mg/kg

C/N=C(/COc1ccccc1)NC.Cl
ED50 [1]: 2.2 mg/kg
ED50 [20]: 1.1 mg/kg

CNC(=N)Cc1ccc2ccccc2c1.Cc1ccc(S(=O)(=O)O)cc1.Cl
ED50 [17]: 22.5 mg/kg

C/N=C(\NC)c1ccccc1.Cl
ED50 [1]: 4 mg/kg
ED50 [8]: 0.8 mg/kg

CC/N=C(/Cc1cccc2ccccc12)NCC
ED50 [14]: inactive

Cl.N=C(Cc1ccc2ccccc2c1)N1CCCCC1
ED50 [9]: 11 mg/kg

N=C(Cc1ccc2ccccc2c1Cl)N1CCN(Cc2ccccc2)CC1
ED50 [10]: inactive

CN(CCO)C(=N)Cc1ccc2ccccc2c1.Cl
ED50 [2]: 19.6 mg/kg

Cc1ccc(C/N=C(/N)Cc2ccc3ccccc3c2)c(C)c1
ED50 [21]: inactive

C/N=C(\NC)c1ccc(Cl)cc1.Cl
ED50 [1]: 6 mg/kg
LD50 [3]: 200 mg/kg
LD50 [4]: 108 mg/kg
selectivity ratio [5]: 32
ED50 [22]: 6.2 mg/kg
selectivity ratio [7]: 16
ED50 [8]: 6.8 mg/kg

C/N=C(/Cc1ccc2cc(O)ccc2c1)NC.Cl
ED50 [2]: 23.7 mg/kg

C/N=C(/Cc1ccc2ccccc2c1)NC.Cl [NAPACTADINE HYDROCHLORIDE]
ED50 [1]: 0.8 mg/kg
LD50 [3]: 584 mg/kg
LD50 [4]: 68.1 mg/kg
ED50 [17]: 17.1 mg/kg
selectivity ratio [5]: 34
ED50 [23]: 12.6 mg/kg
selectivity ratio [7]: 5
ED50 [8]: 12.6 mg/kg

CC/N=C(/Cc1ccc(Br)cc1)NCC.Cl
ED50 [1]: 2.7 mg/kg
ED50 [8]: 2.8 mg/kg

Cl.Cl.N=C(Cc1ccc2ccccc2c1)NCCN1CCOCC1
ED50 [2]: 14.7 mg/kg

CC/N=C(/Cc1ccc2cc(C)ccc2c1)NCC
ED50 [15]: inactive

C/N=C(/Cc1ccc2ccccc2c1Cl)NC.Cl
ED50 [1]: 26.1 mg/kg
ED50 [2]: 15 mg/kg
ED50 [8]: 11 mg/kg

Cl.N=C(Cc1ccc2ccccc2c1Cl)N1CCC(c2ccccc2)CC1
ED50 [9]: 8.8 mg/kg

Cl.N=C(Cc1ccc2ccccc2c1Cl)N1CCCC1
ED50 [9]: 2.9 mg/kg

CC/N=C(/Cc1cccc(C(F)(F)F)c1)NCC.Cl
ED50 [1]: 12.8 mg/kg
ED50 [8]: 5.1 mg/kg

— ChEMBL document CHEMBL1122853, “New bicyclic antidepressant agent. Synthesis and activity of napactadine and related compounds” (J Med Chem, 1985)
